PfG6PD inh: PfG6PD (Plasmodium falciparum) enzyme inhibition. PfGluPho enzyme, NADPH resazurin-diaphorase fluorescence. inhibition, % at 20 µM. 350,000 compounds, 0.78% hits. AID 504690;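 active means inhibition reaching at least a set limit at 20 µM in the primary screen, cut at about 59% in these data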;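 further: 0% = DMSO wells with substrate and 100% = DMSO wells lacking glucose-6-phosphate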
Diaph inh CS: counter-screen for diaphorase-based assays: diaphorase inhibitors and chemical oxidizers | diaphorase resazurin-to-resorufin fluorescence, NADH, 16 min; bacterial (C. kluyveri) enzyme, not human | inhibition, % at 20 µM | 190,000 compounds, 0.69% hits;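 active means primary screen inhibition at 20 µM above a set limit, cut at about 50% in these data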;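 further: plate controls were DMSO with full reaction for no effect and wells lacking NADH for full effect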
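Test system: Clostridium kluyveri diaphorase enzyme / Quantity: diaphorase at 0.14 U/mL in enzyme working solution / Incubation: 16-min room-temperature incubation before reading / Benchmarks: NADH-free wells as positive control, DMSO-only neutral wells / Signal: resorufin fluorescence 544/590 nm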
HKDC1 inhibitor: blocks human hexokinase HKDC1 activity. 340,000 compounds, 0.16% hits. recombinant HKDC1, G6PDH/diaphorase resazurin coupled fluorescence. Q2TB90. inhibition, % at 20 µM;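 active means inhibition above about 35% when tested at 20 µM, limit read from the data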;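 further: plate controls were DMSO wells with enzyme for no effect and DMSO wells lacking enzyme for full effect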
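Assay system: in-house recombinant HK5 (HKDC1) enzyme. Input: HKDC1 at 5 µg/mL. Medium: Tris pH 8.0 buffer with MgCl2, Tween-20, BSA, BME. Dosing: single 20 µM dose. Schedule: 90 min reaction incubation at room temperature, dark. Signal: resazurin-to-resorufin fluorescence via G6PDH and diaphorase coupling, 525/613 nm. Controls: DMSO-enzyme wells negative, buffer-substituted wells positive.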
Diaphorase act: diaphorase activation or chemical reduction counter-screen; Diaphorase/resazurin coupled assay, resorufin fluorescence, 16 min; stronger effect = higher value; 1 = vehicle wells, 0 = NADH-free wells; activation factor at 20 µM; 190,000 compounds, 0.005% hits; AID 1229;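 active means diaphorase activity raised at least twofold by the compound at 20 µM; inactive means activation factor below 2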
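Material: Clostridium kluyveri diaphorase, purified enzyme; Quantity: enzyme 0.07 U/mL final; Medium: HEPES pH 7.4 buffer with MgCl2 and Tween 20; Dosing: single compound dose of 20 µM, 1% DMSO final; Schedule: 16 min reaction at room temperature; Measured by: red resorufin fluorescence at 544/590 nm excitation/emission.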
G6PDH counter: L. mesenteroides G6PDH inhibition counter-screen | Purified L. mesenteroides G6PDH, diaphorase/resazurin coupled fluorescence, 45 min | inhibition, % at 5 µM | 200,000 compounds, 0.12% hits | AID 1020; in the data active means inhibition above about 50%
PfGluPho conf: PfG6PD inhibition, single-dose confirmed; shares compounds with PfG6PD inh; recombinant PfGluPho, NADPH-diaphorase-resazurin fluorescence; inhibition, % at 20 µM; 2,400 compounds, 34% hits;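 active means inhibition of at least 50% at 20 µM in any single replicate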;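 further: 0% = DMSO with substrate and 100% = DMSO lacking glucose-6-phosphate substrate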
Diaphorase 10uM: diaphorase inhibition or oxidation at 10 uM NADPH; 820 compounds, 39% hits; shares compounds with PfG6PD inh; AID 504862; inhibition, % at 20 µM; diaphorase-coupled resazurin reduction, fluorescence, NADPH 10 uM;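 active means average inhibition reaching 50% or more with the compound at 20 µM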;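 further: resorufin red fluorescence formed as diaphorase reduces resazurin using NADPH; 0% = DMSO with enzyme and 100% = DMSO without enzyme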
Diaph ctr 30uM: inhibits diaphorase or oxidizes, flagging false PfG6PD hits | inhibition, % at 20 µM | shares compounds with PfG6PD inh | Diaphorase/resazurin coupled assay, resorufin fluorescence, 30 uM NADPH | 820 compounds, 29% hits;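 active means inhibition averaging 50% or more, tested at 20 µM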;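 further: 0% = DMSO with enzyme and 100% = DMSO wells lacking diaphorase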
An asterisk follows results filed as active; x = no result shown. Only some compounds are listed: those with a hit (about 1.3% of all), similar ones and a draw of the others.

SMILES	PfG6PD inh	Diaph inh CS	HKDC1 inhibitor	Diaphorase act	G6PDH counter	PfGluPho conf	others
COc1cc(CCC(=O)OCC(N)=O)cc(OC)c1OC	-14.5	2.8	-0.7	1	10.1	x
COC(=O)c1sc(N2C(=O)C(=O)/C(=C(/O)c3ccc(C)cc3)C2c2ccco2)nc1C (centres undefined)	-28.0	x	16.1	x	x	x
CCn1c2ccccc2c2cc([N+](=O)[O-])ccc21	10.2	14.9	-1.9	0.9	5.6	x
Cc1nn(CC(=O)N2N=C(C(F)F)CC2(O)C(F)F)c(C)c1[N+](=O)[O-] (centres undefined)	10.7	2.3	-10.7	1	3.4	x
CCSc1nnc(NC(=O)c2ccccc2)s1	62.3*	15.9	-5.3	0.8	1.4	21.3
O=C(Cn1cnc2c(oc3ccccc32)c1=O)N1CCCC1	1.7	4.6	-1.7	1	6.8	x
COc1cccc(/C=N/Nc2nc3ccccc3n3cnnc23)c1	5.9	9.0	5.7	0.9	-14.3	x
CN1CCc2c(sc(/N=C/c3c[nH]c4ccccc34)c2C(N)=O)C1	66.6*	x	4.7	x	x	-1.9
C=CCn1c(C)cc(C(=O)COC(=O)CCc2cc(OC)c(OC)c(OC)c2)c1C	80.4*	x	0.8	x	x	24.3
O=S(=O)(c1ccccc1)N1CCN=C1SCc1c(F)cccc1Cl	105.9*	x	-0.7	x	x	31.9
Brc1cccc(-c2nnc(SCc3nc4ccccc4[nH]3)o2)c1	60.1*	-4.0	-3.6	1	-6.9	13.1
NC(=S)Nc1ccc2cn[nH]c2c1	5.5	8.5	-3.5	0.9	4.9	x
Cc1ccc(C(=O)NCc2ccc3c(c2)OCO3)o1	-15.7	x	-0.7	x	x	x
Cc1ccc(/C=C/C(=O)NCc2ccc3c(c2)OCO3)o1	78.1*	14.3	-2.8	0.9	5.4	30.2
Cc1ccc(S(=O)(=O)Nc2cccc(C(=O)NCC(C)(C)N3CCOCC3)c2)cc1F	4.8	x	-1.4	x	x	x
Cc1cc2[nH]c3c4ccccc4nc(C)c3c2cc1C	75.0*	x	3.8	x	x	7.6
COc1ccc(-c2cc3ccc(F)cc3cn2)cc1	68.6*	x	-0.8	x	x	21.9
CCOc1ccccc1Oc1nc(-c2ccccc2O)nc2ccccc12	86.0*	x	2.2	x	x	14.8
Oc1c(Cl)cc(Cl)cc1/C=C/c1ccc2cccc(O)c2n1	81.2*	-0.5	-7.8	1	0.1	16.1
O=C(CNC(=O)c1ccc(Br)cc1)NCC(=O)OCC(=O)c1ccc([N+](=O)[O-])cc1	67.0*	-9.6	-9.7	1.1	8.3	57.5*	Diaphorase 10uM=-4.9;Diaph ctr 30uM=-8.0
CCSc1nc2cc(S(=O)(=O)N3CCOCC3)ccc2o1	70.6*	x	-15.9	x	x	49.9*	Diaphorase 10uM=-17.7;Diaph ctr 30uM=-20.9
COc1ccc(-c2cc(-c3n[nH]c(=S)n3-c3cc(OC)ccc3OC)[nH]n2)cc1	59.0	28.5	3.0	0.7	10.1	23.4
COc1ccc2c(c1)c1ccc3c(c1n2C)C(=O)C=CC3=O	55.5	x	-0.8	x	x	x
CC(C)(CNC(=O)c1cc(-c2ccc(Cl)s2)nc2ccccc12)N1CCOCC1	6.4	x	3.7	x	x	x
CCSc1nnc(Nc2ccc(C)cc2)s1	65.7*	7.3	-0.5	0.9	6.4	23.6
Cc1ccc(-c2ccc(C(=O)NCc3ccc(Cl)cc3)o2)c2ccccc12	60.9*	13.9	21.3	0.9	27.1	4.0
O=C(Nc1nnc(C(F)(F)F)s1)c1ccc(Br)s1	85.3*	6.4	1.6	0.9	-3.5	71.9*	Diaphorase 10uM=65.2*;Diaph ctr 30uM=52.3*
COCCn1c(NC(=S)NC(=O)C23CC4CC(CC(C4)C2)C3)cc(=O)[nH]c1=O	16.1	x	5.7	x	x	x
Cc1cc2c(cc1S(=O)(=O)N(C)c1ccccc1)NC(=O)CO2	36.6	0.8	-6.0	1	3.4	x
